Measured values: ChEMBL document CHEMBL4699442, “Discovery of Soft-Drug Topical Tool Modulators of Sphingosine-1-phosphate Receptor 1 (S1PR1)” (ACS Med Chem Lett, 2019)

Tests used:
[1] = Lipophilicity, logD of compound at pH 7.4 by RP-HPLC analysis; format: physicochemical; settings: buffer
[2] = Stability of compound in DMSO assessed as decrease in purity incubated for 24 hrs; format: physicochemical
How it was run: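 Compound was held in DMSO solution and its stability judged after 24 h. Single determination, n = 1.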

[3] = Metabolic stability in human skin S9 cells assessed as half life at 0.5 uM incubated for 180 mins by UPLC-MS/MS analysis; format: ADME, subcellular, Zone of skin; settings: s9, 3 h
How it was run: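 Skin S9 fraction was incubated with compound in the presence of enzymatic cofactors. Stability was followed over 180 min, n = 1.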

[4] = Metabolic stability in human Hepatocyte assessed as intrinsic clearance at 1 uM incubated for 90 mins by UPLC-MS/MS analysis; format: ADME, tissue-based; settings: hepatocytes
How it was run: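 Human hepatocytes were incubated with compound to capture phase 2 and other metabolism.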

[5] = Dissociation constant, pKa of compound by potentiometric fast UV-metric titration method; format: physicochemical

## COCC/N=C1\S/C(=C\c2ccc(O)c(Cl)c2)C(=O)N1c1ccccc1C
[1]
  logD: 2.9

## CCC/N=C1\S/C(=C\c2ccc(OC(=O)COC)c(C)c2)C(=O)N1c1ccccc1C
[2]
  Stabilty: Unstable

## CCC/N=C1\S/C(=C\c2ccc(OC(=O)C(C)(C)C)c(C)c2)C(=O)N1c1ccccc1C
[3]
  t1/2: > 180 min

## CCC/N=C1\S/C(=C\c2ccc(OC[C@H](O)CO)c(Cl)c2)C(=O)N1c1ccccc1C [PONESIMOD]
[3]
  t1/2: > 180 min

## CCC/N=C1\S/C(=C\c2ccc(O)c(Cl)c2)C(=O)N1C1CCN(C)C(=O)C1 (racemic)
[1]
  logD: 0.6

## Cc1ccccc1N1C(=O)/C(=C/c2ccc(O)c(Cl)c2)S/C1=N\CCO
[1]
  logD: 1.9

## CCC/N=C1\S/C(=C\c2ccc(O)c(Cl)c2)C(=O)N1C1CCOCC1
[1]
  logD: 3.7

## CCC/N=C1\S/C(=C\c2ccc(O)c(Cl)c2)C(=O)N1c1ccccc1C
[4]
  CLH: 8.4 mL/min/g
[5]
  pKa: 6.8
[1]
  logD: 3.8

## CCC/N=C1\S/C(=C\c2ccc(O)c(C(C)C)c2)C(=O)N1c1ccccc1C
[4]
  CLH: 12 mL/min/g
[5]
  pKa: 8.6
[1]
  logD: 4.3

## CCC/N=C1\S/C(=C\c2ccc(OC(=O)CN(C)C)c(C)c2)C(=O)N1c1ccccc1C
[2]
  Stabilty: Unstable

## CCC/N=C1\S/C(=C\c2ccc(O)c(Cl)c2)C(=O)N1C(C)C
[1]
  logD: > 4.3

## CCC/N=C1\S/C(=C\c2ccc(OC(=O)C(C)C)c(C)c2)C(=O)N1c1ccccc1C
[3]
  t1/2: 21 min

## CCC/N=C1\S/C(=C\c2ccc(O)cn2)C(=O)N1c1ccccc1C
[4]
  CLH: 7.9 mL/min/g
[5]
  pKa: 7.1
[1]
  logD: 3

## CCC/N=C1\S/C(=C\c2ccc(O)c(C)c2)C(=O)N1c1ccccc1C
[4]
  CLH: 31 mL/min/g
[5]
  pKa: 8.5
[1]
  logD: 3.8

## CCC/N=C1\S/C(=C\c2ccc(O)c(C(F)(F)F)c2)C(=O)N1c1ccccc1C
[4]
  CLH: 4.2 mL/min/g
[5]
  pKa: 6.6
[1]
  logD: 3.8

## CCC/N=C1\S/C(=C\c2ccc(O)c(Cl)c2)C(=O)N1c1ccccc1O
[1]
  logD: 2.7

## Cc1ccccc1N1C(=O)/C(=C/c2ccc(O)c(Cl)c2)S/C1=N\CCCF
[1]
  logD: 3.4

## CCC/N=C1\S/C(=C\c2ccc(O)c(Cl)c2)C(=O)N1c1ccccc1OC
[1]
  logD: 3.3

## CCC/N=C1\S/C(=C\c2ccc(OC(C)=O)c(C)c2)C(=O)N1c1ccccc1C
[3]
  t1/2: 7.3 min

## CCC/N=C1\S/C(=C\c2ccc(OC(=O)CCO)c(C)c2)C(=O)N1c1ccccc1C
[3]
  t1/2: 8.2 min

## CCC/N=C1\S/C(=C\c2ccc(O)c(Br)c2)C(=O)N1c1ccccc1C
[4]
  CLH: 6 mL/min/g
[5]
  pKa: 6.4
[1]
  logD: 3.9

## CCC/N=C1\S/C(=C\c2ccc(O)cc2)C(=O)N1c1ccccc1C
[4]
  CLH: 1.7 mL/min/g
[5]
  pKa: 8.3
[1]
  logD: 3.5

## CCC/N=C1\S/C(=C\c2ccc(OC(C)=O)c(C(F)(F)F)c2)C(=O)N1c1ccccc1C
[3]
  t1/2: 8.3 min

## CCC/N=C1\S/C(=C\c2ccc(O)c(Cl)c2)C(=O)N1C1CCS(=O)(=O)CC1
[1]
  logD: 2.6

## CCC/N=C1\S/C(=C\c2ccc(O)c(Cl)c2)C(=O)N1C1CC1
[1]
  logD: 3.4

## Cc1ccccc1N1C(=O)/C(=C/c2ccc(O)c(Cl)c2)S/C1=N\C1COC1
[1]
  logD: 2.6

## CCC/N=C1\S/C(=C\c2ccc(OC(=O)CCOC)c(C)c2)C(=O)N1c1ccccc1C
[3]
  t1/2: 4.8 min

## CCC/N=C1\S/C(=C\c2ccc(OC(C)=O)c(Br)c2)C(=O)N1c1ccccc1C
[3]
  t1/2: 8.8 min
